Reference: ChEMBL document CHEMBL3085768, “Structure-guided design of potent diazobenzene inhibitors for the BET bromodomains” (J Med Chem, 2013)
Calls of active or inactive are those of the source. The rule behind the calls is not given here.

Columns and labels:
CREB-binding protein = CREB-binding protein (Homo sapiens, UniProt Q92793); assay: Displacement of fluorescein-labeled MS226 from recombinant human CBP bromodomain after 1 hr by fluorescence anisotropy assay
Summary of the method: (§1)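 Competition fluorescence anisotropy with His-tag-removed recombinant bromodomain (Ni-IDA purified, thrombin cleaved) at 0.25–1 µM, chosen so that 50–80% of probe is bound. FITC-labeled probe at 80 nM (≤2Kd), unlabeled ligand titrated, in PBS pH 7.4, read after 1 h at 25 °C. IC50 from curve fit, converted to Ki with the Nikolovska-Coleska correction to Cheng-Prusoff (one-site competitive). The resolvable Ki is limited by the probe Kd.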

[1] = target: Bromodomain-containing protein 4 (Mus musculus) (UniProt Q9ESU6); assay: (§2) Inhibition of BRD4 in LPS-stimulated mouse RAW264.7 cells assessed as inhibition of NF-kappaB-mediated IL-6 expression preincubated for 30 mins followed by LPS stimulation measured after 24 hrs by ELISA; format: cell-based
Summary of the method: (§3)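 RAW264.7 cells grown in DMEM/10% FBS at 37 °C, 5% CO2, plated at 3 × 10^5 cells/mL, pretreated with inhibitor for 30 min. Medium was then replaced with LPS (1 µg/mL) plus inhibitor for 24 h. Compounds were diluted from DMSO to 0.28–50000 nM, final DMSO 0.05% (v/v). Supernatant IL-6 was measured by mouse ELISA read at 570 nm.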

[2] = target: T1, Bromodomain-containing protein 4 (Mus musculus, UniProt Q9ESU6); assay: as §2; format: cell-based; summary of the method: as §3
[3] = target: SWI/SNF-related matrix-associated actin-dependent regulator of chromatin subfamily A member 4 (Homo sapiens, UniProt P51532); assay: Displacement of fluorescein-labeled MS239 from recombinant human SMARCA4 bromodomain after 1 hr by fluorescence anisotropy assay; summary of the method: as §1
[4] = target: T2, Bromodomain-containing protein 3 (Homo sapiens, UniProt Q15059); assay: Displacement of fluorescein-labeled MS574 from recombinant human BRD3 BrD1 after 1 hr by fluorescence anisotropy assay; summary of the method: as §1
[5] = target: T3, Bromodomain-containing protein 4 (Homo sapiens, UniProt O60885); assay: Displacement of fluorescein-labeled MS574 from recombinant human BRD4 BrD1 after 1 hr by fluorescence anisotropy assay; summary of the method: as §1
RAW264.7 = assay: Cytotoxicity against mouse RAW264.7 cells assessed as cell viability up to 100 uM after 24 hrs by MTT assay; format: cell-based; settings: raw264.7, 24 h
Summary of the method: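 RAW264.7 macrophages seeded at 1 × 10^4 cells/well, settled 18 h at 37 °C, then exposed to inhibitors up to 100 µM for 24 h. Compounds were predissolved in DMSO and diluted in medium, final DMSO 0.05% (v/v). MTT (4 mg/ml) was added for 4 h at 37 °C, formazan solubilized in DMSO, and absorbance read at 570/630 nm.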

[6] = target: T4, Bromodomain-containing protein 7 (Homo sapiens, UniProt Q9NPI1); assay: Displacement of fluorescein-labeled MS226 from recombinant human BRD7 after 1 hr by fluorescence anisotropy assay; summary of the method: as §1
T4 sequence (Q9NPI1 whole entry): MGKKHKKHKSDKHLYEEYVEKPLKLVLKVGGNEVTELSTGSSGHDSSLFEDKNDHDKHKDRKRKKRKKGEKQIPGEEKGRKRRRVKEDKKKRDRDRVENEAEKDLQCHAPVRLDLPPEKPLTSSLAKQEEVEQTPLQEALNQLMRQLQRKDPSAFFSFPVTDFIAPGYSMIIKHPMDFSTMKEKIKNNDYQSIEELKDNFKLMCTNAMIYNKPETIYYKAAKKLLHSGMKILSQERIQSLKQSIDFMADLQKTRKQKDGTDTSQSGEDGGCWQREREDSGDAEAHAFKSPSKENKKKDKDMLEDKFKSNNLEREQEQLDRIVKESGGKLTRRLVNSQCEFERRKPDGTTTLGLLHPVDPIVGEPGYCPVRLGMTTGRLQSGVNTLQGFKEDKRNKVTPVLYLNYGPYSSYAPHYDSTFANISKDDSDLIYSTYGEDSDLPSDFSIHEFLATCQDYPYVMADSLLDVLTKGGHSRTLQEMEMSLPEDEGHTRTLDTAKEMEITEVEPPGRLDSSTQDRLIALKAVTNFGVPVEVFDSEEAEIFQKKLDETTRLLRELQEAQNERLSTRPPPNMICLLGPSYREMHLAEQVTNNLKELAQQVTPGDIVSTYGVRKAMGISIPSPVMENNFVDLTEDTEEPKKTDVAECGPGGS

[7] = target: T2, Bromodomain-containing protein 3; assay: Displacement of fluorescein-labeled MS574 from recombinant human BRD3 BrD2 after 1 hr by fluorescence anisotropy assay; summary of the method: as §1
[8] = target: T3, Bromodomain-containing protein 4; assay: Displacement of fluorescein-labeled MS574 from recombinant human BRD4 BrD2 after 1 hr by fluorescence anisotropy assay; summary of the method: as §1
[9] = target: Bromodomain-containing protein 4 (Mus musculus) (UniProt Q9ESU6); assay: (§4) Inhibition of BRD4 in LPS-stimulated mouse RAW264.7 cells assessed as inhibition of NF-kappaB-mediated nitric oxide production preincubated for 30 mins followed by LPS stimulation measured after 24 hrs by spectrophotometric analysis; format: cell-based
Summary of the method: (§5)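 RAW264.7 cells in DMEM/10% FBS, plated at 3 × 10^5 cells/mL, pretreated with inhibitor 30 min, then LPS (1 µg/mL) plus inhibitor for 24 h. Inhibitor concentrations 0.28–50000 nM from DMSO stock, final DMSO 0.05% (v/v). Nitrite in the supernatant was measured spectrophotometrically at 520 nm.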

[10] = target: T1, Bromodomain-containing protein 4; assay: as §4; format: cell-based; summary of the method: as §5
[11] = target: Nucleosome-remodeling factor subunit BPTF (Homo sapiens, UniProt Q12830); assay: Displacement of fluorescein-labeled MS239 from recombinant human BPTF after 1 hr by fluorescence anisotropy assay; summary of the method: as §1
[12] = target: Histone acetyltransferase KAT2B (Homo sapiens, UniProt Q92831); assay: Displacement of fluorescein-labeled MS239 from recombinant human PCAF after 1 hr by fluorescence anisotropy assay; summary of the method: as §1

Sequence of SWI/SNF-related matrix-associated actin-dependent regulator of chromatin subfamily A member 4 (P51532 whole entry): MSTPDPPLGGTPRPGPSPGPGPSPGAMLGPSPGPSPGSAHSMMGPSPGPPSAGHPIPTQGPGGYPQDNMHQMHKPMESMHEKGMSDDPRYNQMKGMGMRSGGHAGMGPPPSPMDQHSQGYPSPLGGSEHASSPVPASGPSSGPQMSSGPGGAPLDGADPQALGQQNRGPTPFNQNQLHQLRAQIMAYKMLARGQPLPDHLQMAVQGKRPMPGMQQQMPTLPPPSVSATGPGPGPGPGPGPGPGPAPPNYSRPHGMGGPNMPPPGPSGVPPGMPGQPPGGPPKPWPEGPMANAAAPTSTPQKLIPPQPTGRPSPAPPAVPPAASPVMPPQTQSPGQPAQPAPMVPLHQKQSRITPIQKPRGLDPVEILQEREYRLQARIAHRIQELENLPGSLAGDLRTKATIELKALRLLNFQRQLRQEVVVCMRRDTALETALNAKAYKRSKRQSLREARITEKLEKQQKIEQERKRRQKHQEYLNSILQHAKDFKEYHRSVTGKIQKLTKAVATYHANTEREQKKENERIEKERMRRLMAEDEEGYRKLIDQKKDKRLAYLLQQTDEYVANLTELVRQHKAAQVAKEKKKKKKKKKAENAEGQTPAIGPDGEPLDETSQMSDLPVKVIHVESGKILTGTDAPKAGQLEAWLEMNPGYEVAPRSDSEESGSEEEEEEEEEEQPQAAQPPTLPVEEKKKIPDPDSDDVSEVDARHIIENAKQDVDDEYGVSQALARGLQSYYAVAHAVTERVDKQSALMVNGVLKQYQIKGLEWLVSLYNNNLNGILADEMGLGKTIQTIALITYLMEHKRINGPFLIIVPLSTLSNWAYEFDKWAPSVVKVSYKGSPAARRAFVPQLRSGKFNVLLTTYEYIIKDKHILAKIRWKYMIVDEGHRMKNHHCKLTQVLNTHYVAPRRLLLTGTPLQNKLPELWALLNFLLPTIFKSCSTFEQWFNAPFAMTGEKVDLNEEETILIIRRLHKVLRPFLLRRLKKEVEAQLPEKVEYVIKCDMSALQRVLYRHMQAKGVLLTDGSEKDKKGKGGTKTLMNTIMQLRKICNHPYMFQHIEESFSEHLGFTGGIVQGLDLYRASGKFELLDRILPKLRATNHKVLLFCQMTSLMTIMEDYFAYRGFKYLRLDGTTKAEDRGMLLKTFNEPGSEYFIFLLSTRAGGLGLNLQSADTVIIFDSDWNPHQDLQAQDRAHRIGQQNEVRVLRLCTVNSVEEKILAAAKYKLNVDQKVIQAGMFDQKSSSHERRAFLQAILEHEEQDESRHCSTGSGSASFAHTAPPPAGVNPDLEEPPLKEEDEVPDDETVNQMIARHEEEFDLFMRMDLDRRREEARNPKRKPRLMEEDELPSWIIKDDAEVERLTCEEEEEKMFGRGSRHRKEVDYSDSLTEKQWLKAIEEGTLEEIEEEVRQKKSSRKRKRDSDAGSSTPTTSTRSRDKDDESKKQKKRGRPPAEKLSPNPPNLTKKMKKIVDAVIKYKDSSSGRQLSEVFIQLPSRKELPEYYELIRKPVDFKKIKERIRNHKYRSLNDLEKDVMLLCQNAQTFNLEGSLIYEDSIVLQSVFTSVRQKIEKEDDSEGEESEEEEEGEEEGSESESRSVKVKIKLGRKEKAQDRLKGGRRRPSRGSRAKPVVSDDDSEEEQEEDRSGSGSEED
T2 sequence (Q15059 whole entry): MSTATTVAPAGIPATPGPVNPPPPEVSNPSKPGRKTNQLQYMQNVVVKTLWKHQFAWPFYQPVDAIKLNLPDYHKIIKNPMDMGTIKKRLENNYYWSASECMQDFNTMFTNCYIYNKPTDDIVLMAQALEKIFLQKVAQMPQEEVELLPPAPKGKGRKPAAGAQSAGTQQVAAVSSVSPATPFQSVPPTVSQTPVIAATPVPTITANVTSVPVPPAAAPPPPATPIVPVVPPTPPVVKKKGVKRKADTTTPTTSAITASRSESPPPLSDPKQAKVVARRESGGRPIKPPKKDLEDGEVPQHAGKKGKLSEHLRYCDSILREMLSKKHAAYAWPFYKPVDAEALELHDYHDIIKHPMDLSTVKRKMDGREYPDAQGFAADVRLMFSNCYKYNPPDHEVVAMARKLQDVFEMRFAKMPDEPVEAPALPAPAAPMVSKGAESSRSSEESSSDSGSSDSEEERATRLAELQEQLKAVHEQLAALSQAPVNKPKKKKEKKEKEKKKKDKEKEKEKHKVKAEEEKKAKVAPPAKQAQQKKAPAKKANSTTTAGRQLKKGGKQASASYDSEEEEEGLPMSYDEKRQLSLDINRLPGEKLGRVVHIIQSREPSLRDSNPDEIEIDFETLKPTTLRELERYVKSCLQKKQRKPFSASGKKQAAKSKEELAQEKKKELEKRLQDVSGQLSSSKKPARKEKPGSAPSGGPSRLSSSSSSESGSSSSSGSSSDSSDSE
Sequence of CREB-binding protein (Q92793 whole entry): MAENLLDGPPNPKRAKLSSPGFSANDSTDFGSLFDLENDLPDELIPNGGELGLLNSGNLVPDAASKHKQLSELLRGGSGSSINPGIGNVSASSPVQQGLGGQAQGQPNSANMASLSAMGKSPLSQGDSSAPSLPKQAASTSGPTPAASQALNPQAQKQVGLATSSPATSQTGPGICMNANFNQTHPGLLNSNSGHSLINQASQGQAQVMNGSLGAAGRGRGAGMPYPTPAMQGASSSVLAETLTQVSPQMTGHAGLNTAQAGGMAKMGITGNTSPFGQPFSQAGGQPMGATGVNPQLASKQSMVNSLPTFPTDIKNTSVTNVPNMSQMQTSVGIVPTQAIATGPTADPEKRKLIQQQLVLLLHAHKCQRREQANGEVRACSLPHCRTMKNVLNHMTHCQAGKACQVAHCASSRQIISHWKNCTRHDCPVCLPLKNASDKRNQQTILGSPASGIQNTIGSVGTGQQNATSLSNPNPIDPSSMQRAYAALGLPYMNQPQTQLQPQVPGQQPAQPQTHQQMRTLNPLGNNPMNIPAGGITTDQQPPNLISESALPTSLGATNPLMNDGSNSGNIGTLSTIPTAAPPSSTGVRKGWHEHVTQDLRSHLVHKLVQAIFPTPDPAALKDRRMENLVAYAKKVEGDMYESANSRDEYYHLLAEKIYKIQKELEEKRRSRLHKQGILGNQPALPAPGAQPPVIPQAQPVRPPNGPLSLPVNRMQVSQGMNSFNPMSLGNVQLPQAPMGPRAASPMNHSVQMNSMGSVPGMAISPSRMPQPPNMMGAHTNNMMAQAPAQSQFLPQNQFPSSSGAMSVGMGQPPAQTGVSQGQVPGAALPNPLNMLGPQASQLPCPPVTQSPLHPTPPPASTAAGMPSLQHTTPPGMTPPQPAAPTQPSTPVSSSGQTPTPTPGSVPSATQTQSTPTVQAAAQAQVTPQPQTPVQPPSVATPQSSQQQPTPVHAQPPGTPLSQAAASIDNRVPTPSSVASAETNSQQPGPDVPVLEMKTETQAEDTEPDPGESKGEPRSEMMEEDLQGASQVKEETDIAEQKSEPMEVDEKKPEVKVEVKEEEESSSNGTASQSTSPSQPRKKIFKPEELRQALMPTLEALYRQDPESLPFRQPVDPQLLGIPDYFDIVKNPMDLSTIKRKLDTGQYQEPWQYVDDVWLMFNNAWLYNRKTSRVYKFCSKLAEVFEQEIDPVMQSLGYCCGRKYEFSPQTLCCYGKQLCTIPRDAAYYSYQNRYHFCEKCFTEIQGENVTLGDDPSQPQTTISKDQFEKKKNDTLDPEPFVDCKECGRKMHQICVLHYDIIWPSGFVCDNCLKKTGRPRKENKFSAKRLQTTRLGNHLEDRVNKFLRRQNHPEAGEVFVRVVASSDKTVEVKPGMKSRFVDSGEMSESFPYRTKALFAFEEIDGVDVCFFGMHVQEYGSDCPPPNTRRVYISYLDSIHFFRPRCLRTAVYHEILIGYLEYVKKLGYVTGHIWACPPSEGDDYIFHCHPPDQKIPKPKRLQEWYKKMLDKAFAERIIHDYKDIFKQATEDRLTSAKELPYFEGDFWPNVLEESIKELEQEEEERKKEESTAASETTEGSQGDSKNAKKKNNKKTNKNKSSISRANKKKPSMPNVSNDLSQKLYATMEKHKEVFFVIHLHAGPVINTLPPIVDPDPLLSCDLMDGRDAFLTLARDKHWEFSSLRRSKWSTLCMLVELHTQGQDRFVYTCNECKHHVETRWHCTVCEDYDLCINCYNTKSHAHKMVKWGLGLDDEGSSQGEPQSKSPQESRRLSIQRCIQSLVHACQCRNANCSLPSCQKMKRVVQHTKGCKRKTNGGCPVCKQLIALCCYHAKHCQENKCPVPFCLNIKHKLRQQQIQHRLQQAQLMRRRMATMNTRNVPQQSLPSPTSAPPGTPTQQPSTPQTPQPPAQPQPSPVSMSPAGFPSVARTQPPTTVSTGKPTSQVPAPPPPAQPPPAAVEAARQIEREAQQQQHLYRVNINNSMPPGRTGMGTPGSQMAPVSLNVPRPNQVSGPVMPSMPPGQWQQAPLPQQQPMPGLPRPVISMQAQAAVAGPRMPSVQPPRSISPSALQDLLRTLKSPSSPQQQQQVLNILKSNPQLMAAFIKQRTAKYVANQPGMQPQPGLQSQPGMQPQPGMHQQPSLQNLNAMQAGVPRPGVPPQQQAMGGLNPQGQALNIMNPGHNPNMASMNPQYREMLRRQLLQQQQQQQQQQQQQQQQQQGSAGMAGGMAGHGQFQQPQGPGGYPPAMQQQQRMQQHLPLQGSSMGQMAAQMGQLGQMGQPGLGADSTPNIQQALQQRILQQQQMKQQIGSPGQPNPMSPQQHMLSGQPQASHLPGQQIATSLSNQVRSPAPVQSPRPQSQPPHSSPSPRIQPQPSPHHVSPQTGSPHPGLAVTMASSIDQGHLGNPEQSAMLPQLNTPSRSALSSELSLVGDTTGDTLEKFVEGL

Row | Ki ([5]; read-out: Ki) [nM] | Ki [8] [µM] | SMILES | further results
1 | 910 | 4.3 | Cc1cc(/N=N/c2ccc(S(=O)(=O)Nc3ccccn3)cc2)cc(C)c1O | Ki (CREB-binding protein): 7.15 µM; inhibition [1]: Dose-dependent effect; IC50 [2]: 16 µM; Ki [3]: < 6.56 µM; Ki [4]: 1640 nM; Ki ([5]; read-out: pKi (converted)): 912 nM; Activity (RAW264.7): Non-toxic; Ki [6]: 3540 nM; Ki [7]: 2480 nM; inhibition [9]: Dose-dependent effect; IC50 [10]: 46.3 µM
2 | 1280 | 5.39 | COc1cc(/N=N/c2ccc(S(=O)(=O)Nc3ccccn3)cc2)c(N)cc1O | 
3 | 6020 | 9.1 | Cc1nc(/N=N/c2ccc(S(=O)(=O)Nc3ccccn3)cc2)c(C)c(C)c1O | 
4 | 4590 | 3.91 | O=S(=O)(Nc1ccccn1)c1ccc(/N=N/c2ccc(O)c(O)c2)cc1 | 
5 | 2310 | 24.6 | Cc1cc(/N=N/c2ccc(S(=O)(=O)Nc3ccccn3)cc2)nc(C)c1O | 
6 | 1300 | 6.16 | O=S(=O)(Nc1ccccn1)c1ccc(/N=N/c2ccc(O)c(Cl)c2)cc1 | 
7 | 1400 | 4.81 | Cc1cc(/N=N/c2ccc(S(=O)(=O)Nc3ccccn3)cc2)cc(Cl)c1O | 
8 | 9450 | 6.83 | O=S(=O)(Nc1ccccn1)c1ccc(/N=N/c2ccc(O)c(C(F)(F)F)c2)cc1 | 
9 | 6430 | 8.2 | Cc1cc(/N=N/c2ccc(S(=O)(=O)Nc3ccccn3)cc2)ccc1O | 
10 | 2790 | 4.48 | Cc1cc(/N=N/c2ccc(S(=O)(=O)Nc3ccccn3)cc2)cc(Br)c1O | 
11 | 4670 | 4.69 | O=S(=O)(Nc1ccccn1)c1ccc(/N=N/c2ccc(O)c(Br)c2)cc1 | 
12 | 1270 | 4.89 | O=S(=O)(Nc1ccccn1)c1ccc(/N=N/c2cc(Cl)c(O)c(Cl)c2)cc1 | 
13 | 2390 | 3.27 | Cc1cc(/N=N/c2ccc(S(=O)(=O)Nc3ccccn3)cc2)cc(O)c1O | 
14 | 520 | 4.29 | O=S(=O)(Nc1ccccn1)c1ccc(/N=N/c2cc(Br)c(O)c(Br)c2)cc1 | 

Further lines, the compound ahead of its results:

Row | SMILES | Ki ([5]; read-out: Ki) [nM] | Ki [8] [µM] | further results
15 | Cc1cc(/N=N/c2ccc(S(=O)(=O)Nc3ccccn3)cc2)c(N)c(Cl)c1O |  |  | Ki (CREB-binding protein): 5.59 µM; inhibition [1]: Dose-dependent effect; IC50 [2]: 3.8 µM; Ki [3]: < 6.56 µM; Ki [4]: 240 nM; Activity (RAW264.7): Non-toxic; Ki [11]: 1.62 µM; Ki [6]: < 1430 nM; Ki [12]: < 3.34 µM; Ki [7]: 320 nM; inhibition [9]: Dose-dependent effect; IC50 [10]: 3.4 µM
16 | COc1cc(/N=N/c2cc(C)c(O)c(C)c2)ccc1S(=O)(=O)Nc1ccccn1 | 3130 | 7.77 | 
17 | Cc1cc(/N=N/c2ccc(S(=O)(=O)NCc3ccc(C(F)(F)F)cc3)cc2)cc(C)c1O | > 100000 | > 100 | 
18 | Cc1cc(/N=N/c2cc(S(=O)(=O)O)c(C)cc2C)c(N)cc1O [ISCHEMIN] | 10800 | 19.7 | 
19 | CC(C)c1cc(/N=N/c2ccc(S(=O)(=O)Nc3ccccn3)cc2)cc(C(C)C)c1O |  |  | inhibition [5]: inactive; inhibition [8]: inactive
20 | O=S(=O)(Nc1ccccn1)c1ccc(/N=N/c2ccc(O)c3c2CCCC3)cc1 |  |  | inhibition [5]: Active
21 | Cc1cc(/N=N/c2cccc(S(=O)(=O)Nc3ccccn3)c2)cc(C)c1O | 5970 | 40.4 | 
22 | Cc1cc(/N=N/c2ccc(S(=O)(=O)Nc3ccc(C(F)(F)F)cc3)cc2)cc(C)c1O | 10700 | 7.14 | 
23 | Cc1cc(/N=N/c2ccc(S(=O)(=O)Nc3ccc(Br)cn3)cc2)cc(C)c1O | 6540 | 38.7 | 
24 | Cc1nc(/N=N/c2ccc(S(=O)(=O)Nc3ccccn3)cc2)c(CO)c(C=O)c1O |  |  | inhibition [5]: inactive
25 | CC1(C)Cc2c(/N=N/c3ccc(S(=O)(=O)Nc4ccccn4)cc3)ccc(O)c2O1 |  |  | inhibition [5]: Active
26 | Cc1cc(/N=N/c2ccc(S(=O)(=O)Nc3ccc(C(=O)O)cn3)cc2)cc(C)c1O | 320 | 1.38 | 
27 | COc1c(C)cc(/N=N/c2ccc(S(=O)(=O)Nc3ccccn3)cc2)cc1C |  |  | inhibition [5]: inactive; inhibition [8]: inactive
28 | Cc1nc(/N=N/c2ccc(S(=O)(=O)Nc3ccccn3)cc2)c(CO)c(CN)c1O |  |  | inhibition [5]: inactive
29 | Cc1cc(/N=N/c2ccc(S(=O)(=O)Nc3ccc(Cl)cn3)cc2)cc(C)c1O | 730 | 5.84 | 
30 | Cc1cc(/N=N/c2ccc(S(=O)(=O)Nc3ccccn3)cc2)c(N)cc1O |  |  | Ki (CREB-binding protein): 2.18 µM; inhibition [1]: Dose-dependent effect; IC50 [2]: 4.9 µM; Ki [3]: 7.97 µM; Ki [4]: 100 nM; Activity (RAW264.7): Non-toxic; Ki [11]: 6.06 µM; Ki [6]: 2720 nM; Ki [12]: 5.52 µM; Ki [7]: 140 nM; inhibition [9]: Dose-dependent effect; IC50 [10]: 3.8 µM
31 | Cc1cc(/N=N/c2ccc(S(=O)(=O)Nc3ccc(C(N)=O)cc3)cc2)cc(C)c1O | 9600 | 12.2 | 
32 | Cc1cc(C)c(S(=O)(=O)O)cc1/N=N/c1cc(C)c(O)c(C)c1 | 4920 | 6.37 | 
33 | Cc1nc(/N=N/c2ccc(S(=O)(=O)Nc3ccccn3)cc2)c(CO)c(C)c1O |  |  | inhibition [5]: inactive
34 | Cc1cc(/N=N/c2ccc(S(=O)(=O)Nc3ccc(F)cn3)cc2)cc(C)c1O | 1300 | 3.44 | 
35 | COc1ccc(NS(=O)(=O)c2ccc(/N=N/c3cc(C)c(O)c(C)c3)cc2)cc1 | 6480 | 6.59 | 
36 | Cc1cc(/N=N/c2ccc(S(=O)(=O)N(C)c3ccccn3)cc2)cc(C)c1O | 7890 | 7.12 | 
37 | Cc1cc(/N=N/c2ccc(S(=O)(=O)Nc3cccc(C(F)(F)F)c3)cc2)cc(C)c1O | 6130 | 7.77 | 
38 | CC(C)(C)c1cc(/N=N/c2ccc(S(=O)(=O)Nc3ccccn3)cc2)cc(C(C)(C)C)c1O |  |  | inhibition [5]: inactive; inhibition [8]: inactive
39 | Cc1cc(/N=N/c2ccc(S(=O)(=O)Nc3cc(Cl)ccn3)cc2)cc(C)c1O | 900 | 5.92 | 
40 | CC(=O)Nc1c(C)cc(/N=N/c2ccc(S(=O)(=O)Nc3ccccn3)cc2)cc1C |  |  | inhibition [5]: inactive; inhibition [8]: inactive
41 | O=S(=O)(Nc1ccccn1)c1ccc(/N=N/c2ccc(O)c3c2NCCC3)cc1 |  |  | inhibition [5]: Active
42 | Cc1cc(/N=N/c2ccc(S(=O)(=O)Nc3ccc(F)cc3)cc2)cc(C)c1O | 1840 | 8.87 | 
43 | COc1ccc(NS(=O)(=O)c2ccc(/N=N/c3cc(C)c(O)c(C)c3)cc2)nc1 | 500 | 2.23 | 
44 | O=S(=O)(Nc1ccccn1)c1ccc(/N=N/c2ccc(O)c3ccccc23)cc1 |  |  | inhibition [5]: Active
